Measured values published in ChEMBL document CHEMBL5303300, “EUbOPEN Chemogenomics Library - Multiplex” (2023).
Values joined by “and” are separate entries in the source; they are usually repeats but may differ in a detail not shown here. Identical values can stand only once.

System: Fibroblast
Test: Multiplex assay against human fibroblast
Assay type: toxicity, cell-based
Conditions: number of replicates 2
Method in brief: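 Cells were classed with CellPathfinder machine-learning gating, first as Hoechst high-intensity objects or normal cells, then (normal cells) as healthy, pyknosed or fragmented nuclei, and finally (pyknosed cells) as mitotic or apoptotic. Staining of live cells at seeding used Hoechst33342, BioTracker Green Microtubule Cytoskeleton Dye, MitoTracker Red and Annexin V Alexa Fluor 680, with imaging on a CQ1 microscope at 37°C and 5% CO2 after compound addition. Tubulin, mitochondrial-mass and membrane-permeability phenotypes are per cents of healthy-nucleus cells.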

[1] = 12 h, 1 µM, compound concentration 1 uM
[2] = 12 h, 10 µM, compound concentration 10 uM
[3] = 24 h, 1 µM, compound concentration 1 uM
[4] = 24 h, 10 µM, compound concentration 10 uM
[5] = 48 h, 1 µM, compound concentration 1 uM
[6] = 48 h, 10 µM, compound concentration 10 uM

CCCNc1ccc2ncc(-c3ccncc3)n2n1
Population Apoptotic (%) [1]: 30% and 34% | Population Fragmented Nuclei (%) [1]: 4% and 14% | Population Healthy Nuclei (%) [1]: 65% and 63% | Population Hoechst High Intensity Objects (%) [1]: 0% | Population Membrane Permeable-Phenotype (%) [1]: 14% and 6% | Population Mitochondria Different-Phenotype (%) [1]: 0% | Population Mitotic Cells (%) [1]: 69% and 65% | Population Normal (%) [1]: 100% | Population Pyknosed Nuclei (%) [1]: 29% and 21% | Population Tubulin-Different-Phenotype (%) [1]: 18% and 9% | Total Cell Count [1]: 144 and 202 | Population Apoptotic (%) [2]: 51% and 53% | Population Fragmented Nuclei (%) [2]: 12% and 10% | Population Healthy Nuclei (%) [2]: 70% and 75% | Population Hoechst High Intensity Objects (%) [2]: 0% | Population Membrane Permeable-Phenotype (%) [2]: 4% and 3% | Population Mitochondria Different-Phenotype (%) [2]: 5% and 1% | Population Mitotic Cells (%) [2]: 48% and 46% | Population Normal (%) [2]: 100% | Population Pyknosed Nuclei (%) [2]: 17% and 13% | Population Tubulin-Different-Phenotype (%) [2]: 27% and 17% | Total Cell Count [2]: 157 and 204 | Population Apoptotic (%) [3]: 38% and 42% | Population Fragmented Nuclei (%) [3]: 9% and 14% | Population Healthy Nuclei (%) [3]: 61% and 63% | Population Hoechst High Intensity Objects (%) [3]: 0% | Population Membrane Permeable-Phenotype (%) [3]: 9% and 8% | Population Mitochondria Different-Phenotype (%) [3]: 2% and 1% | Population Mitotic Cells (%) [3]: 61% and 57% | Population Normal (%) [3]: 100% | Population Pyknosed Nuclei (%) [3]: 29% and 21% | Population Tubulin-Different-Phenotype (%) [3]: 25% and 13% | Total Cell Count [3]: 143 and 193 | Population Apoptotic (%) [4]: 75% and 65% | Population Fragmented Nuclei (%) [4]: 18% and 15% | Population Healthy Nuclei (%) [4]: 65% and 68% | Population Hoechst High Intensity Objects (%) [4]: 0% | Population Membrane Permeable-Phenotype (%) [4]: 5% and 3% | Population Mitochondria Different-Phenotype (%) [4]: 8% and 7% | Population Mitotic Cells (%) [4]: 25% and 34% | Population Normal (%) [4]: 99% and 100% | Population Pyknosed Nuclei (%) [4]: 16% | Population Tubulin-Different-Phenotype (%) [4]: 33% and 30% | Total Cell Count [4]: 151 and 200 | Population Apoptotic (%) [5]: 55% and 59% | Population Fragmented Nuclei (%) [5]: 14% and 20% | Population Healthy Nuclei (%) [5]: 57% and 59% | Population Hoechst High Intensity Objects (%) [5]: 0% | Population Membrane Permeable-Phenotype (%) [5]: 15% and 8% | Population Mitochondria Different-Phenotype (%) [5]: 1% and 0% | Population Mitotic Cells (%) [5]: 44% and 40% | Population Normal (%) [5]: 100% and 99% | Population Pyknosed Nuclei (%) [5]: 28% and 19% | Total Cell Count [5]: 150 and 228 | Population Apoptotic (%) [6]: 61% and 80% | Population Fragmented Nuclei (%) [6]: 14% and 13% | Population Healthy Nuclei (%) [6]: 60% and 61% | Population Hoechst High Intensity Objects (%) [6]: 0% | Population Membrane Permeable-Phenotype (%) [6]: 11% and 4% | Population Mitochondria Different-Phenotype (%) [6]: 6% and 5% | Population Mitotic Cells (%) [6]: 38% and 20% | Population Normal (%) [6]: 99% | Population Pyknosed Nuclei (%) [6]: 24% and 25% | Population Tubulin-Different-Phenotype (%) [6]: 45% and 33% | Total Cell Count [6]: 149 and 198

CN(C)CCN(Cc1ccc(-c2ccc(CNCCc3ccccc3)cc2)cc1)C(=O)CCC1CCCC1.Cl.Cl
Population Apoptotic (%) [1]: 25% and 30% | Population Fragmented Nuclei (%) [1]: 20% and 26% | Population Healthy Nuclei (%) [1]: 56% and 57% | Population Hoechst High Intensity Objects (%) [1]: 0% | Population Membrane Permeable-Phenotype (%) [1]: 3% and 4% | Population Mitochondria Different-Phenotype (%) [1]: 11% and 14% | Population Mitotic Cells (%) [1]: 74% and 69% | Population Normal (%) [1]: 100% and 99% | Population Pyknosed Nuclei (%) [1]: 22% and 16% | Population Tubulin-Different-Phenotype (%) [1]: 68% and 55% | Total Cell Count [1]: 254 and 325 | Population Apoptotic (%) [2]: 84% and 86% | Population Fragmented Nuclei (%) [2]: 4% and 8% | Population Healthy Nuclei (%) [2]: 3% and 1% | Population Hoechst High Intensity Objects (%) [2]: 2% and 0% | Population Mitotic Cells (%) [2]: 15% and 13% | Population Normal (%) [2]: 97% and 99% | Population Pyknosed Nuclei (%) [2]: 92% and 90% | Population Tubulin-Different-Phenotype (%) [2]: 50% and 100% | Total Cell Count [2]: 199 and 160 | Population Apoptotic (%) [3]: 55% and 66% | Population Fragmented Nuclei (%) [3]: 13% and 19% | Population Healthy Nuclei (%) [3]: 67% and 68% | Population Hoechst High Intensity Objects (%) [3]: 0% | Population Membrane Permeable-Phenotype (%) [3]: 3% and 1% | Population Mitochondria Different-Phenotype (%) [3]: 23% and 29% | Population Mitotic Cells (%) [3]: 44% and 33% | Population Normal (%) [3]: 99% | Population Pyknosed Nuclei (%) [3]: 18% and 11% | Population Tubulin-Different-Phenotype (%) [3]: 72% and 60% | Total Cell Count [3]: 239 and 294 | Population Apoptotic (%) [4]: 87% and 90% | Population Fragmented Nuclei (%) [4]: 6% and 12% | Population Healthy Nuclei (%) [4]: 1% | Population Hoechst High Intensity Objects (%) [4]: 1% | Population Membrane Permeable-Phenotype (%) [4]: 33% | Population Mitotic Cells (%) [4]: 12% and 9% | Population Normal (%) [4]: 98% | Population Pyknosed Nuclei (%) [4]: 92% and 85% | Total Cell Count [4]: 199 and 156 | Population Apoptotic (%) [5]: 86% and 65% | Population Fragmented Nuclei (%) [5]: 19% and 27% | Population Healthy Nuclei (%) [5]: 74% and 66% | Population Hoechst High Intensity Objects (%) [5]: 0% | Population Membrane Permeable-Phenotype (%) [5]: 1% | Population Mitochondria Different-Phenotype (%) [5]: 9% and 11% | Population Mitotic Cells (%) [5]: 13% and 35% | Population Normal (%) [5]: 100% | Population Pyknosed Nuclei (%) [5]: 5% and 6% | Population Tubulin-Different-Phenotype (%) [5]: 41% and 38% | Total Cell Count [5]: 255 and 321 | Population Apoptotic (%) [6]: 83% and 93% | Population Fragmented Nuclei (%) [6]: 12% and 22% | Population Healthy Nuclei (%) [6]: 6% and 13% | Population Hoechst High Intensity Objects (%) [6]: 0% | Population Membrane Permeable-Phenotype (%) [6]: 8% and 14% | Population Mitochondria Different-Phenotype (%) [6]: 41% and 19% | Population Mitotic Cells (%) [6]: 16% and 7% | Population Normal (%) [6]: 100% | Population Pyknosed Nuclei (%) [6]: 81% and 63% | Population Tubulin-Different-Phenotype (%) [6]: 50% and 76% | Total Cell Count [6]: 200 and 157
